Experimental data: ChEMBL document CHEMBL4689842, “EUbOPEN Chemogenomics Library wave 1” (2021)

Tested on: Fibroblast
Assay: Multiplex assay against human fibroblast
Assay type: toxicity, cell-based
How it was run: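 Imaging took place on a CQ1 microscope at 37°C and 5% CO2 once compound had been added to live cells stained at seeding with Hoechst33342, BioTracker Green Microtubule Cytoskeleton Dye, MitoTracker Red and Annexin V Alexa Fluor 680. CellPathfinder machine-learning gating classed cells as Hoechst high-intensity objects or normal cells, classed normal cells as having healthy, pyknosed or fragmented nuclei, and classed pyknosed cells as mitotic or apoptotic. Tubulin, mitochondrial-mass and membrane-permeability phenotypes are per cents of the healthy-nucleus cells.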

[1] = 12 h, 1 µM, compound concentration 1 uM, replicate 1
[2] = 12 h, 1 µM, compound concentration 1 uM, replicate 2
[3] = 12 h, 10 µM, compound concentration 10 uM, replicate 1
[4] = 12 h, 10 µM, compound concentration 10 uM, replicate 2
[5] = 24 h, 1 µM, compound concentration 1 uM, replicate 1
[6] = 24 h, 1 µM, compound concentration 1 uM, replicate 2
[7] = 24 h, 10 µM, compound concentration 10 uM, replicate 1
[8] = 24 h, 10 µM, compound concentration 10 uM, replicate 2
[9] = 48 h, 1 µM, compound concentration 1 uM, replicate 1
[10] = 48 h, 1 µM, compound concentration 1 uM, replicate 2
[11] = 48 h, 10 µM, compound concentration 10 uM, replicate 1
[12] = 48 h, 10 µM, compound concentration 10 uM, replicate 2

SMILES: CN1CCN(Cc2ccc(Nc3ncc(Cl)c(Nc4ccccc4S(=O)(=O)N(C)C)n3)cc2)CC1 [DUBERMATINIB]
- Population Apoptotic (%) [1]: 54%
- Population Fragmented Nuclei (%) [1]: 27%
- Population Healthy Nuclei (%) [1]: 50%
- Population Hoechst High Intensity Objects (%) [1]: 12%
- Population Membrane Permeable-Phenotype (%) [1]: 41%
- Population Mitochondria Different-Phenotype (%) [1]: 3%
- Population Mitotic Cells (%) [1]: 45%
- Population Normal (%) [1]: 87%
- Population Pyknosed Nuclei (%) [1]: 21%
- Population Tubulin-Different-Phenotype (%) [1]: 41%
- Total Cell Count [1]: 126
- Population Apoptotic (%) [2]: 100%
- Population Fragmented Nuclei (%) [2]: 13%
- Population Healthy Nuclei (%) [2]: 83%
- Population Hoechst High Intensity Objects (%) [2]: 10%
- Population Membrane Permeable-Phenotype (%) [2]: 4%
- Population Mitochondria Different-Phenotype (%) [2]: 16%
- Population Mitotic Cells (%) [2]: 0%
- Population Normal (%) [2]: 89%
- Population Pyknosed Nuclei (%) [2]: 2%
- Population Tubulin-Different-Phenotype (%) [2]: 11%
- Total Cell Count [2]: 65
- Population Apoptotic (%) [3]: 72%
- Population Fragmented Nuclei (%) [3]: 18%
- Population Healthy Nuclei (%) [3]: 57%
- Population Hoechst High Intensity Objects (%) [3]: 14%
- Population Membrane Permeable-Phenotype (%) [3]: 22%
- Population Mitochondria Different-Phenotype (%) [3]: 11%
- Population Mitotic Cells (%) [3]: 28%
- Population Normal (%) [3]: 85%
- Population Pyknosed Nuclei (%) [3]: 23%
- Population Tubulin-Different-Phenotype (%) [3]: 56%
- Total Cell Count [3]: 125
- Population Apoptotic (%) [4]: 73%
- Population Fragmented Nuclei (%) [4]: 45%
- Population Healthy Nuclei (%) [4]: 31%
- Population Hoechst High Intensity Objects (%) [4]: 9%
- Population Membrane Permeable-Phenotype (%) [4]: 28%
- Population Mitochondria Different-Phenotype (%) [4]: 38%
- Population Mitotic Cells (%) [4]: 26%
- Population Normal (%) [4]: 90%
- Population Pyknosed Nuclei (%) [4]: 22%
- Population Tubulin-Different-Phenotype (%) [4]: 42%
- Total Cell Count [4]: 91
- Population Apoptotic (%) [5]: 70%
- Population Fragmented Nuclei (%) [5]: 28%
- Population Healthy Nuclei (%) [5]: 57%
- Population Hoechst High Intensity Objects (%) [5]: 11%
- Population Membrane Permeable-Phenotype (%) [5]: 31%
- Population Mitochondria Different-Phenotype (%) [5]: 5%
- Population Mitotic Cells (%) [5]: 29%
- Population Normal (%) [5]: 88%
- Population Pyknosed Nuclei (%) [5]: 14%
- Population Tubulin-Different-Phenotype (%) [5]: 37%
- Total Cell Count [5]: 137
- Population Apoptotic (%) [6]: 0%
- Population Fragmented Nuclei (%) [6]: 11%
- Population Healthy Nuclei (%) [6]: 83%
- Population Hoechst High Intensity Objects (%) [6]: 6%
- Population Membrane Permeable-Phenotype (%) [6]: 4%
- Population Mitochondria Different-Phenotype (%) [6]: 36%
- Population Mitotic Cells (%) [6]: 100%
- Population Normal (%) [6]: 93%
- Population Pyknosed Nuclei (%) [6]: 4%
- Population Tubulin-Different-Phenotype (%) [6]: 14%
- Total Cell Count [6]: 70
- Population Apoptotic (%) [7]: 42%
- Population Fragmented Nuclei (%) [7]: 23%
- Population Healthy Nuclei (%) [7]: 55%
- Population Hoechst High Intensity Objects (%) [7]: 15%
- Population Membrane Permeable-Phenotype (%) [7]: 12%
- Population Mitochondria Different-Phenotype (%) [7]: 16%
- Population Mitotic Cells (%) [7]: 57%
- Population Normal (%) [7]: 84%
- Population Pyknosed Nuclei (%) [7]: 21%
- Population Tubulin-Different-Phenotype (%) [7]: 61%
- Total Cell Count [7]: 116
- Population Apoptotic (%) [8]: 95%
- Population Fragmented Nuclei (%) [8]: 30%
- Population Healthy Nuclei (%) [8]: 33%
- Population Hoechst High Intensity Objects (%) [8]: 14%
- Population Membrane Permeable-Phenotype (%) [8]: 55%
- Population Mitochondria Different-Phenotype (%) [8]: 55%
- Population Mitotic Cells (%) [8]: 4%
- Population Normal (%) [8]: 85%
- Population Pyknosed Nuclei (%) [8]: 36%
- Population Tubulin-Different-Phenotype (%) [8]: 65%
- Total Cell Count [8]: 87
- Population Apoptotic (%) [9]: 62%
- Population Fragmented Nuclei (%) [9]: 39%
- Population Healthy Nuclei (%) [9]: 46%
- Population Hoechst High Intensity Objects (%) [9]: 10%
- Population Membrane Permeable-Phenotype (%) [9]: 22%
- Population Mitochondria Different-Phenotype (%) [9]: 7%
- Population Mitotic Cells (%) [9]: 37%
- Population Normal (%) [9]: 89%
- Population Pyknosed Nuclei (%) [9]: 13%
- Population Tubulin-Different-Phenotype (%) [9]: 40%
- Total Cell Count [9]: 129
- Population Apoptotic (%) [10]: 66%
- Population Fragmented Nuclei (%) [10]: 30%
- Population Healthy Nuclei (%) [10]: 67%
- Population Hoechst High Intensity Objects (%) [10]: 4%
- Population Membrane Permeable-Phenotype (%) [10]: 24%
- Population Mitochondria Different-Phenotype (%) [10]: 5%
- Population Mitotic Cells (%) [10]: 33%
- Population Normal (%) [10]: 95%
- Population Pyknosed Nuclei (%) [10]: 2%
- Population Tubulin-Different-Phenotype (%) [10]: 41%
- Total Cell Count [10]: 115
- Population Apoptotic (%) [11]: 53%
- Population Fragmented Nuclei (%) [11]: 39%
- Population Healthy Nuclei (%) [11]: 36%
- Population Hoechst High Intensity Objects (%) [11]: 13%
- Population Membrane Permeable-Phenotype (%) [11]: 31%
- Population Mitochondria Different-Phenotype (%) [11]: 21%
- Population Mitotic Cells (%) [11]: 46%
- Population Normal (%) [11]: 86%
- Population Pyknosed Nuclei (%) [11]: 24%
- Population Tubulin-Different-Phenotype (%) [11]: 73%
- Total Cell Count [11]: 122
- Population Apoptotic (%) [12]: 50%
- Population Fragmented Nuclei (%) [12]: 43%
- Population Healthy Nuclei (%) [12]: 44%
- Population Hoechst High Intensity Objects (%) [12]: 16%
- Population Membrane Permeable-Phenotype (%) [12]: 32%
- Population Mitochondria Different-Phenotype (%) [12]: 19%
- Population Mitotic Cells (%) [12]: 50%
- Population Normal (%) [12]: 83%
- Population Pyknosed Nuclei (%) [12]: 11%
- Population Tubulin-Different-Phenotype (%) [12]: 48%
- Total Cell Count [12]: 83
